Unmarked numbers belong to inactive results. Records with an inconclusive call do not appear. Active and inactive are the calls of the source.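 How the source made its calls, unless noted: active means cell viability at or below a set limit in both duplicate runs, the limit being the all-compound median minus 4 SD (cut at about 23% in these data, passing the limit was not always enough); inconclusive means no clear call, values can overlap the other calls; inactive means the rest.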

A short description of test [1]: S. cerevisiae growth inhibition in permissive medium (OD615), pilot counter-assay for S. cerevisiae lifespan shortening project, permissive growth control (AID 705;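 active means growth inhibition above 25% in both replicates, a cutoff set 3 SD above the mean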). The settings on record: OD615, 24 h, at 10 µM, active compounds read high. The procedure, abridged:
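System – S. cerevisiae with engineered DeaD lifespan system · Buffer or medium – SC raffinose/galactose permissive medium · Schedule – cells pre-grown 4 h, then 24 h compound exposure, 30 °C humidified · Technique – culture turbidity as optical density at 615 nm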

Test [2] can be described thus: S. cerevisiae growth inhibition in restrictive medium, OD615, pilot screen, restrictive growth control, yeast lifespan reduction project (AID 706;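 active means growth inhibition above a set limit, 3 SD over mean compound inhibition, in both replicates, cut at about 43% in these data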;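 further: modified DeaD lifespan yeast strain shifted to restrictive glucose medium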). The note with it: OD615, 48 h, at 10 µM, active compounds read high. A digest of the protocol: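 Material: engineered S. cerevisiae DeaD strain / Medium: glucose-based CSMM-D restrictive medium / Compound: single dose of 10 µM compound final, 0.25% DMSO / Timing: 4 h pre-incubation, 48 h exposure at 30 °C / Technique: OD615 absorbance reading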

A short description of test [3]: doxorubicin toxicity protection in MRP-1 cells – H69AR cells, CellTiter-Glo, duplicate, MRP-1 activator project, pilot screen (AID 807;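 active means viability increase at or above a cutoff of the median across tested compounds plus 3 SD, cut at about 8.5% in these data, passing the limit was not always enough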;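 further: compound pretreatment 18-22 h then 72 h combined with doxorubicin; 0% = doxorubicin alone and 100% = vehicle without doxorubicin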). The settings on record: H69AR viability with doxorubicin, CellTiter-Glo luminescence; at 10 µM; active compounds read high. In general terms: ATP-based viability assays read luminescence as a measure of living cells.
A short description of test [4]: viability of HCT116 without oncogenic beta-catenin – human colon tumor cells, pilot screen (AID 823).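 Further: 0% = wells killed by 20 µM Hyamine and 100% = untreated DMSO cell wells.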 The note with it: HCT116 beta-catenin knockout viability, CellTiter-Glo, 60 h; at 10 µM; active compounds read low.
Test [5] can be described thus: viability of PTEN-null HCT116 cells – cell-based, HCT116 clonal line, CellTiter-Glo, pilot screen (AID 824;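 active means viability at or below 27.92% in each of two runs, the all-compound median minus 4 SD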;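 further: 0% = 20 µM Hyamine control and 100% = vehicle cell control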). The note with it: HCT116 PTEN-deleted viability, 60 h, at 10 µM, active compounds read low.
Test [6] in a line: RAM pathway blockade in budding yeast – dse1pr::URA3 reporter, 5-FOA selection, pilot screen (AID 869;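 active means inhibition over a set limit, the all-compound mean plus 3 SD, in both replicate runs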;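 further: 0% = DMSO wells with no growth and 100% = 10 µM 1-NA-PP1 with full growth; RAM network block rescues cells from 5-FOA so hits raise OD615 growth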). The note with it: S. cerevisiae dse1pr::URA3 5-FOA growth, OD615, 2 d; at 10 µM; active compounds read high; strain carries analog-sensitive mutant Cbk1 kinase.
The nature of test [7]: RAM signaling pathway blockade in yeast – S. cerevisiae, Pdr1DBD-CYC8 efflux-inhibited sensitized strain, primary screen (AID 1298;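 active means RAM network inhibition above 8.4% in each of two replicates, 3 SD over the compound average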;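 further: 0% = DMSO untreated cells without growth and 100% = 10 µM 1-NA-PP1 full growth; higher means more yeast growth rescued from 5-FOA killing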). The settings on record: S. cerevisiae cbk1-as DSE1-URA3 strain, 5-FOA growth OD615, 2 d; at 50 µM; active compounds read high.

The viability is a read-out of living cells in per cent, often relative to untreated cells. As a reminder, the inhibition is the relative decrease from the control value, in per cent. Turning to `OCc1cn(-c2ccccc2)nc1-c1ccc(-c2nn(-c3ccccc3)cc2CO)cc1`, the growth inhibition in test [1] was 3.83%; in test [2], -4.29%. In addition, the viability increase in test [3] is -4.72%. In addition, the viability in test [4] was 102%; in test [5], 95.1%. Further, in test [6], the inhibition is 1.8%. The RAM network inhibition in test [7] is 5.84%.
`Cc1oc2cc(O)ccc2c(=O)c1Oc1ccccc1Br`: the growth inhibition in test [1] was -15.9%; in test [2], -12.2%. Moreover, in test [3], the viability increase is -3.45%. Moreover, the values for the viability in test [4] and in test [5] were 94% and 84.4%, respectively. In addition, the inhibition in test [6] is 1.68%. Further, in test [7], the RAM network inhibition is 2.42%.
With `Cc1nn(-c2ccccc2)c(Cl)c1C(=O)Nc1c(C)n(C)n(-c2ccccc2)c1=O`, the growth inhibition in test [1] is -9%; in test [2] it was -23%. The viability increase in test [3] was -0.99%. Moreover, the viability in test [4] is 102%; in test [5] it was 94.3%. Also, the inhibition in test [6] is 0.935%. Moreover, the RAM network inhibition in test [7] is 3.15%.
For the compound `O=C(Cc1cc(=O)[nH]c(=O)[nH]1)NCC1CCCO1` (stereo not drawn), the growth inhibition in test [1] is 7.33%; in test [2], -1.15%. For the same compound, in test [3], the viability increase is 0.94%. The viability in test [4] was 106%; in test [5], 104%. For the same compound, the inhibition in test [6] is 0.945%. In test [7], the RAM network inhibition is 2.29%.
On to `CCSCCOC(=O)C1=C(C)NC(=O)NC1c1cccc(OC)c1OC` (stereo not drawn), for which the growth inhibition in test [1] was -15%; in test [2] it was -9.84%. The viability increase in test [3] was -1.39%. Also, the viability was 96.8% in test [4] and 96.9% in test [5]. Besides, the inhibition in test [6] was 0.96%. The RAM network inhibition in test [7] is 0.63%.
For the compound `CCOc1ccc(-c2nnc3n2N=C(c2ccc(OC)cc2)CS3)cc1`, the growth inhibition is -2.4% in test [1] and -3.84% in test [2]. The viability increase in test [3] was -5.29%. Also, the viability in test [4] was 84%; in test [5], 82%. The inhibition in test [6] was 1.72%. Moreover, in test [7], the RAM network inhibition is 5.3%.
Take `COc1ccccc1NC(=O)C1=C(C)Nc2nc(-c3cccs3)nn2C1c1cccnc1` (stereo not drawn): the growth inhibition in test [1] was -13.7%; in test [2], -9.57%. Moreover, the viability increase in test [3] is -5.67%. Besides, the results for the viability in test [4] and in test [5] were 86.7% and 91.4%, respectively. Moreover, in test [6], the inhibition is 2.23%. In addition, the RAM network inhibition in test [7] is 4.86%.
Consider `CCC1Oc2ccccc2N(CC(=O)NCCCN2CCOCC2)C1=O` (stereo not drawn), for which the growth inhibition in test [1] was -2.59%; in test [2] it was 4.67%. Besides, the viability increase in test [3] was -1.49%. The values for the viability in test [4] and in test [5] were 109% and 105%, respectively. In addition, the inhibition in test [6] is 1.29%. In addition, the RAM network inhibition in test [7] was 0.62%.
On to `Cc1cccc(NC(=O)c2ccc(S(=O)(=O)N(C)C)cc2)c1`, for which the figures for the growth inhibition in test [1] and in test [2] were -8.26% and -8.44%, respectively. The viability increase in test [3] is -3.61%. Moreover, the viability in test [4] is 106%; in test [5] it was 100%. The inhibition in test [6] was 2.24%. For the same compound, the RAM network inhibition in test [7] is 1.69%.
`CC(C)(C)NC(=O)CSc1nc(O)cc(=O)n1-c1ccccc1F`: the results for the growth inhibition in test [1] and in test [2] were -5.45% and -3.51%, respectively. Moreover, the viability increase in test [3] is -0.7%. Moreover, the viability is 95.5% in test [4] and 101% in test [5]. Also, the inhibition in test [6] is 0.91%. Also, in test [7], the RAM network inhibition was 1.87%.
On to `Cc1cc(=O)[nH]c(SCC(=O)NCCOc2ccccc2)n1`, for which the growth inhibition in test [1] was -2.17%; in test [2], -1.72%. The viability increase in test [3] was -0.09%. In addition, the values for the viability in test [4] and in test [5] were 102% and 98.8%, respectively. Also, the inhibition in test [6] was 1.02%. In addition, the RAM network inhibition in test [7] is 1.13%.
With `O=C1CC(c2ccc(S(=O)(=O)NCc3ccccc3)cc2)CN1` (stereo not drawn), the growth inhibition is -7.82% in test [1] and -21% in test [2]. Moreover, the viability increase in test [3] was -2.13%. Also, the viability was 101% in test [4] and 87.9% in test [5]. In addition, in test [6], the inhibition is 1.56%. Also, in test [7], the RAM network inhibition was 1.23%.
For `CN(C)CCNc1ncnc2c1cnn2-c1ccc(Cl)cc1`, the growth inhibition in test [1] was -13.2%; in test [2] it was -3.57%. Besides, the viability increase in test [3] is -7.01%. The viability in test [4] is 4.33% (active); in test [5], 4.63% (active). In test [6], the inhibition is 1.62%. Also, the RAM network inhibition in test [7] is 3.07%.
Regarding `O=C(c1nnc(Cc2ccc(Cl)cc2)o1)N1CCc2ccccc2C1`, the values for the growth inhibition in test [1] and in test [2] were -7.83% and 7.34%, respectively. In addition, the viability increase in test [3] was 3.24%. Also, the viability in test [4] was 103%; in test [5] it was 107%. Also, the inhibition in test [6] is 0.135%. Also, the RAM network inhibition in test [7] was 4.39%.
Turning to `O=C1CC(NCc2ccc3c(c2)OCO3)C(=O)N1CCc1ccccc1` (stereo not drawn), the growth inhibition in test [1] was -16%; in test [2] it was -11.1%. The viability increase in test [3] was -2.06%. The viability in test [4] was 102%; in test [5], 104%. In test [6], the inhibition was 1.88%. Moreover, the RAM network inhibition in test [7] is 0.51%.
For the compound `Clc1ccc(-c2noc(COc3ccccc3)n2)cc1`, the growth inhibition in test [1] is -3.93%; in test [2] it was 14.3%. For the same compound, the viability increase in test [3] is 2.15%. Further, the viability is 101% in test [4] and 95.6% in test [5]. For the same compound, the inhibition in test [6] was 0.745%. The RAM network inhibition in test [7] is 9.14%.
With `Cc1noc(C)c1S(=O)(=O)N(CC(=O)N1CCCC1)c1ccc(C(C)C)cc1`, the growth inhibition is -1.45% in test [1] and -1.11% in test [2]. For the same compound, the viability increase in test [3] is -5.13%. In addition, the figures for the viability in test [4] and in test [5] were 83.6% and 83%, respectively. For the same compound, in test [6], the inhibition is 0.4%. The RAM network inhibition in test [7] is 4.43%.
`CC1CCN(C(=O)CSc2nnc(-c3ccco3)o2)CC1`: the growth inhibition in test [1] is 0.09%; in test [2] it was 6.93%. Further, the viability increase in test [3] was 0.32%. Also, the figures for the viability in test [4] and in test [5] were 106% and 102%, respectively. The inhibition in test [6] was 2.54%. In test [7], the RAM network inhibition was 1.64%.
As to `Cc1cc(C)cc(N(CC(=O)NCC2CCCO2)S(=O)(=O)c2c(C)noc2C)c1` (stereo not drawn), the values for the growth inhibition in test [1] and in test [2] were -12.5% and -8.86%, respectively. Further, in test [3], the viability increase is -1.25%. For the same compound, the viability in test [4] was 102%; in test [5] it was 90.5%. Moreover, the inhibition in test [6] was 2.89%. Moreover, in test [7], the RAM network inhibition was 1.84%.
In the case of `O=C(O)CC(NC(=O)OCc1ccccc1)c1ccccc1` (stereo not drawn), the values for the growth inhibition in test [1] and in test [2] were 2.56% and -5.79%, respectively. In test [3], the viability increase was -1.78%. Further, the values for the viability in test [4] and in test [5] were 91.7% and 96.5%, respectively. Further, in test [6], the inhibition is 1.17%. Also, the RAM network inhibition in test [7] was -0.33%.
With `Cc1cc(N2CCN(C3CCCCC3)CC2)n2nc(C)nc2n1`, the figures for the growth inhibition in test [1] and in test [2] were 5.17% and 4.13%, respectively. Further, the viability increase in test [3] was -2.07%. The viability in test [4] was 93.5%; in test [5], 96.2%. In test [6], the inhibition is 2.16%. For the same compound, in test [7], the RAM network inhibition was 5.03%.
Consider `CCN1CCN(C(=O)C2CCN(Cc3nc(-c4ccc(Cl)cc4)oc3C)CC2)CC1`, for which the growth inhibition in test [1] was -10.7%; in test [2] it was -25%. Besides, the viability increase in test [3] is -2.66%. Also, the values for the viability in test [4] and in test [5] were 85.8% and 79.7%, respectively. Also, the inhibition in test [6] is 2.88%. The RAM network inhibition in test [7] is 2.86%.
In the case of `CCOCCn1c(SCc2ccc(F)cc2)nc2c1c(=O)[nH]c(=O)n2C`, the growth inhibition in test [1] was -4.31%; in test [2] it was 5.57%. Moreover, the viability increase in test [3] is -2.04%. The viability in test [4] is 99%; in test [5], 94.3%. Moreover, the inhibition in test [6] was -0.925%. In addition, the RAM network inhibition in test [7] is -0.32%.
With `CC(C)(C)n1nc2c(c1NC(=O)c1ccc(Br)cc1)CS(=O)C2` (stereo not drawn), the growth inhibition is -8.25% in test [1] and -4.19% in test [2]. Moreover, the viability increase in test [3] was 0.64%. Moreover, the viability was 107% in test [4] and 99.2% in test [5]. Also, the inhibition in test [6] is 0.495%. In addition, the RAM network inhibition in test [7] is -0.53%.

The record behind these values is PubChem BioAssay.
